Results taken from ChEMBL document CHEMBL1629439, “High-throughput identification of antibacterials against methicillin-resistant Staphylococcus aureus (MRSA) and the transglycosylase” (Bioorg Med Chem, 2010).
In brackets after ≈: the same amount, converted by molar mass.

Tests used:
[1] = test system: Staphylococcus aureus; assay: Antimicrobial activity against oxacillin- and methicillin-resistant Staphylococcus aureus isolate Sa-OXA-R2 after 18 to 24 hrs by alamar blue assay; assay type: functional
Procedure, shortened: (§1)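 Broth microdilution per NCCLS standard, Mueller-Hinton broth, 8-point twofold dilutions; exponentially growing cells at 5 10^5 cells/ml with compound, 18–24 h at 37 C; 20% Alamar blue added, fluorescence read; MIC90 taken as lowest concentration preventing at least 90% growth.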

[2] = test system: Bacillus subtilis; assay: Antimicrobial activity against Bacillus subtilis ATCC 23857 after 18 to 24 hrs by alamar blue assay; assay type: functional
Procedure, shortened: (§2)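 Broth microdilution per NCCLS in Mueller-Hinton broth, 8-point twofold dilutions, 384-well format. Exponential-phase cells at 5 × 10^5 cells/ml incubated with compound 18–24 h at 37 °C, then 20% Alamar blue added and fluorescence read. MIC90 taken as the lowest concentration preventing at least 90% bacterial growth.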

[3] = test system: Escherichia coli; assay: Antimicrobial activity against Escherichia coli ATCC […] after 18 to 24 hrs by alamar blue assay; assay type: functional; settings: Escherichia coli; read-out: MIC; procedure, shortened: as §2
[4] = test system: Pseudomonas aeruginosa; assay: Antimicrobial activity against Pseudomonas aeruginosa ATCC 25619 after 18 to 24 hrs by alamar blue assay; assay type: functional; settings: Pseudomonas aeruginosa, ATCC 25619; read-out: MIC; procedure, shortened: as §2
[5] = test system: Acinetobacter baumannii; assay: Antimicrobial activity against Acinetobacter baumannii ATCC 49139 after 18 to 24 hrs by alamar blue assay; assay type: functional; settings: Acinetobacter baumannii, ATCC 49139; read-out: MIC; procedure, shortened: as §2
[6] = test system: Stenotrophomonas maltophilia; assay: Antimicrobial activity against Stenotrophomonas maltophilia ATCC 13637 after 18 to 24 hrs by alamar blue assay; assay type: functional; settings: Stenotrophomonas maltophilia, ATCC 13637; read-out: MIC; procedure, shortened: as §2
[7] = test system: Serratia marcescens; assay: Antimicrobial activity against Serratia marcescens ATCC 14756 after 18 to 24 hrs by alamar blue assay; assay type: functional; settings: Serratia marcescens, ATCC 14756; read-out: MIC; procedure, shortened: as §2
[8] = test system: Mycolicibacterium smegmatis; assay: Antimicrobial activity against Mycobacterium smegmatis BCRC 11565 after 18 to 24 hrs by alamar blue assay; assay type: functional; settings: Mycolicibacterium smegmatis, BCRC 11565; read-out: MIC; procedure, shortened: as §2
[9] = test system: Staphylococcus aureus; assay: Antimicrobial activity against methicillin-resistant Staphylococcus aureus isolate NTUH4722 after 18 to 24 hrs by alamar blue assay; assay type: functional; procedure, shortened: as §1
[10] = test system: Staphylococcus aureus; assay: Antimicrobial activity against methicillin-resistant Staphylococcus aureus ATCC 33592 after 18 to 24 hrs by alamar blue assay; assay type: functional; settings: Staphylococcus aureus, ATCC 33592; read-out: MIC; procedure, shortened: as §1
[11] = test system: Staphylococcus aureus; assay: Antimicrobial activity against Staphylococcus aureus ATCC 29213 after 18 to 24 hrs by alamar blue assay

Compound	MIC [1] [µg/mL]	MIC [2] [µg/mL]	MIC [3] [µg/mL]	MIC [4] [µg/mL]	MIC [5] [µg/mL]	MIC [6] [µg/mL]	MIC [7] [µg/mL]	MIC [8] [µg/mL]	MIC [9] [µg/mL]	MIC [10] [µg/mL]	MIC [11] [µg/mL]
Cc1c(CC(=O)N2CCC(C(=O)O)CC2)c(=O)oc2c(C)c3occ(-c4ccc(Cl)cc4)c3cc12	2.5 (≈ 5.06 µM)	> 64	> 256	> 256	> 256	> 256	> 256	1 (≈ 2.02 µM)	2.5 (≈ 5.06 µM)	1.25 (≈ 2.53 µM)	2.5 (≈ 5.06 µM)
O=C(Nc1nnc(-c2ccc(F)cc2)o1)c1cccc(Cl)c1	4 (≈ 12.6 µM)	0.5 (≈ 1.57 µM)	> 256	> 256	> 256	> 256	> 256	0.5 (≈ 1.57 µM)	1 (≈ 3.15 µM)	0.5 (≈ 1.57 µM)	1 (≈ 3.15 µM)
Cc1c(CC(=O)O)c(=O)oc2c(C)c3occ(-c4ccc(Br)cc4)c3cc12	2 (≈ 4.68 µM)	> 64	> 256	> 256	> 256	> 256	> 256	1 (≈ 2.34 µM)	16 (≈ 37.4 µM)	2 (≈ 4.68 µM)	2 (≈ 4.68 µM)
O=C(Nc1nnc(-c2ccc(Br)cc2)o1)c1cccc(F)c1	0.5 (≈ 1.38 µM)	0.5 (≈ 1.38 µM)	> 256	> 256	> 256	> 256	> 256	0.5 (≈ 1.38 µM)	0.5 (≈ 1.38 µM)	0.5 (≈ 1.38 µM)	2 (≈ 5.52 µM)
Cc1c(CC(=O)N[C@@H](C(=O)O)c2ccccc2)c(=O)oc2c(C)c3occ(-c4ccc(Cl)cc4)c3cc12	2.5 (≈ 4.85 µM)	> 64	> 256	> 256	> 256	> 256	> 256	1 (≈ 1.94 µM)	2.5 (≈ 4.85 µM)	2.5 (≈ 4.85 µM)	2.5 (≈ 4.85 µM)
CSC[C@H](NC(=O)Cc1c(C)c2cc3c(-c4ccc(Cl)cc4)coc3c(C)c2oc1=O)C(=O)O	2.5 (≈ 5 µM)	> 64	> 256	> 256	> 256	> 256	> 256	1 (≈ 2 µM)	2.5 (≈ 5 µM)	1.25 (≈ 2.5 µM)	2.5 (≈ 5 µM)
Cc1ccc(NS(=O)(=O)c2ccc3c(c2)NCC(C)C(=O)S3)c(Br)c1 (stereo unspecified)	> 64	< 0.03	> 256	> 256	> 256	> 256	> 256	> 64	16 (≈ 36.3 µM)	8 (≈ 18.1 µM)	2 (≈ 4.53 µM)
Cc1ccc(C)c(NS(=O)(=O)c2ccc3c(c2)NCC(C)C(=O)S3)c1 (stereo unspecified)	> 64	< 0.03	> 256	> 256	> 256	> 256	> 256	> 64	32 (≈ 85 µM)	16 (≈ 42.5 µM)	2 (≈ 5.31 µM)
CCC1Sc2ccc(S(=O)(=O)Nc3c(C)cc(C)cc3C)cc2NC1=O (stereo unspecified)	> 64	< 0.03	> 256	> 256	> 256	> 256	> 256	> 64	32 (≈ 81.9 µM)	64 (≈ 164 µM)	2 (≈ 5.12 µM)
O=C1c2cc([N+](=O)[O-])cc3cc([N+](=O)[O-])cc(c23)C(=O)N1c1cccc2ccccc12	0.125 (≈ 0.302 µM)	4 (≈ 9.68 µM)	> 256	> 256	> 256	> 256	> 256	4 (≈ 9.68 µM)	0.125 (≈ 0.302 µM)	2.5 (≈ 6.05 µM)	1.25 (≈ 3.02 µM)
O=C(Nc1cccc(Cl)c1)c1cc(Br)cc(Br)c1O	8 (≈ 19.7 µM)	< 0.03	8 (≈ 19.7 µM)	16 (≈ 39.5 µM)	16 (≈ 39.5 µM)	16 (≈ 39.5 µM)	16 (≈ 39.5 µM)	0.5 (≈ 1.23 µM)	2 (≈ 4.93 µM)	2 (≈ 4.93 µM)	2 (≈ 4.93 µM)
